Source: paper PMC12709667 (Journal of Clinical Pharmacology, 2025)
“And” between values parts separate entries of the source, which are not always exact repeats. Equal values may be shown once.

How the values were obtained:
[1] = In vitro blood/plasma partitioning; format: in vitro ADME; conditions: rat, whole blood
Outline: (§1)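 Test compound was added to rat, monkey or human whole blood and incubated, then centrifuged to obtain plasma. The plasma concentration was measured by LC-MS. It was compared with the concentration in directly spiked plasma of the same species.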

UGT1A1 = molecular target: T1, UGT1A1 (Homo sapiens, UniProt P22309); assay: DDI perpetrator study: dolutegravir probe; format: in vivo; conditions: miricorilant 400 mg once daily as perpetrator
T1 sequence (P22309 26-533): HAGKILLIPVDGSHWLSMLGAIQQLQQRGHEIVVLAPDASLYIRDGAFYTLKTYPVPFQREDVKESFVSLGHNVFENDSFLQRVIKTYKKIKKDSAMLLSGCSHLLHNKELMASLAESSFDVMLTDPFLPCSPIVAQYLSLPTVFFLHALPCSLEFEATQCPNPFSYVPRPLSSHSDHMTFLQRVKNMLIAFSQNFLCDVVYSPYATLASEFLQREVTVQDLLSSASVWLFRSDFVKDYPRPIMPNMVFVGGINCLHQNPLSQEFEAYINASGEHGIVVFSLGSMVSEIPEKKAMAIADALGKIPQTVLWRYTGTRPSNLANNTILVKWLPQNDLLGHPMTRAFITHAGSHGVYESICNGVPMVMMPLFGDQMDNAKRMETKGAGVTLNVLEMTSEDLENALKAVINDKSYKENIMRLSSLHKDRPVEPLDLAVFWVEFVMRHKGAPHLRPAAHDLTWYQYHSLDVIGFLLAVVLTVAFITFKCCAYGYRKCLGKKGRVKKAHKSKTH

[2] = Quantitative whole-body autoradiography tissue distribution in mice; format: in vivo, mouse; conditions: for association of radioactivity with melanin: pigmented mice
Outline: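 Quantitative whole-body autoradiography after dosing with [14C]-labelled test compound, in non-pigmented (albino) and partially pigmented C57 mice. Frozen carcasses were sectioned and imaged at timepoints from 1 h to 168 h postdose to measure tissue radioactivity. Melanin-containing tissues (skin, uveal tract) were included.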

CYP2C8 = molecular target: T2, CYP2C8 (Homo sapiens, UniProt P10632); assay: DDI perpetrator study: repaglinide probe; format: in vivo; conditions: miricorilant 400 mg once daily as perpetrator
T2 sequence (P10632 1-490): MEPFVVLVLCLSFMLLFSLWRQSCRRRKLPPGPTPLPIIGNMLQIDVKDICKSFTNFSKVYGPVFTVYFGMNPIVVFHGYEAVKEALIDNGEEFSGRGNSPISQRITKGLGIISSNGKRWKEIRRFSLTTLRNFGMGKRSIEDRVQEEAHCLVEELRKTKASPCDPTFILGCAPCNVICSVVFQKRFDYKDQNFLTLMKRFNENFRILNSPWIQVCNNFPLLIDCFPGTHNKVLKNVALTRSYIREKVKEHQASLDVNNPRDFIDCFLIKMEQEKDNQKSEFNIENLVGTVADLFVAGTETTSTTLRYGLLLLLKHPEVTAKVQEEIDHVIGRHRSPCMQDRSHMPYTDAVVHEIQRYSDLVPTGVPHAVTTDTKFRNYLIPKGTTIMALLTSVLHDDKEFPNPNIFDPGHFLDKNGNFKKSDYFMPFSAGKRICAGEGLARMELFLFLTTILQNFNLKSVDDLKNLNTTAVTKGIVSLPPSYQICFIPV

28-day toxicology study = format: in vivo, monkey; conditions: monkeys
[3] = In vitro blood/plasma partitioning; format: in vitro ADME; conditions: human, whole blood
Outline: as §1

Human [14C] ADME study = format: in vivo
BCRP = molecular target: T3, BCRP (Homo sapiens, UniProt Q9UNQ0); assay: DDI perpetrator study: rosuvastatin probe; format: in vivo; conditions: miricorilant 400 mg once daily as perpetrator
T3 sequence (Q9UNQ0 1-655): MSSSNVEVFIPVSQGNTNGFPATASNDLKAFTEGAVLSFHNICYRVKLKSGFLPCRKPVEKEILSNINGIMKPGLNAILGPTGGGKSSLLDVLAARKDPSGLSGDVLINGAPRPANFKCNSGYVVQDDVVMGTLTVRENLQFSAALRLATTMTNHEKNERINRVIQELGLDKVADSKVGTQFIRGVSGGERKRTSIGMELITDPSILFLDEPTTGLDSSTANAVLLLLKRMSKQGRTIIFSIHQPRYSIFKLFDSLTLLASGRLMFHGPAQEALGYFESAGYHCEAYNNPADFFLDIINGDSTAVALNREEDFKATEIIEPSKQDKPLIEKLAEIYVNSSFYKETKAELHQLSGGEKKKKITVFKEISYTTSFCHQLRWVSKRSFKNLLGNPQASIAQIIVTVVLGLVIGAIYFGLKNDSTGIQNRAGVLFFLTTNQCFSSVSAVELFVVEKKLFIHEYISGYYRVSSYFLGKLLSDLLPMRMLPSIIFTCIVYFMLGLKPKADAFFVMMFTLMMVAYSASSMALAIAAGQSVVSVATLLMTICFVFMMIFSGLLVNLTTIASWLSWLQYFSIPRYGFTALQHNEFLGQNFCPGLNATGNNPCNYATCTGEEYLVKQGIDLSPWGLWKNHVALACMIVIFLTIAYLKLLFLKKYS

OATP1B3 = molecular target: T4, OATP1B3 (Homo sapiens, UniProt Q9NPD5); assay: Transporter substrate assessment; format: in vitro ADME
T4 sequence (Q9NPD5 1-702): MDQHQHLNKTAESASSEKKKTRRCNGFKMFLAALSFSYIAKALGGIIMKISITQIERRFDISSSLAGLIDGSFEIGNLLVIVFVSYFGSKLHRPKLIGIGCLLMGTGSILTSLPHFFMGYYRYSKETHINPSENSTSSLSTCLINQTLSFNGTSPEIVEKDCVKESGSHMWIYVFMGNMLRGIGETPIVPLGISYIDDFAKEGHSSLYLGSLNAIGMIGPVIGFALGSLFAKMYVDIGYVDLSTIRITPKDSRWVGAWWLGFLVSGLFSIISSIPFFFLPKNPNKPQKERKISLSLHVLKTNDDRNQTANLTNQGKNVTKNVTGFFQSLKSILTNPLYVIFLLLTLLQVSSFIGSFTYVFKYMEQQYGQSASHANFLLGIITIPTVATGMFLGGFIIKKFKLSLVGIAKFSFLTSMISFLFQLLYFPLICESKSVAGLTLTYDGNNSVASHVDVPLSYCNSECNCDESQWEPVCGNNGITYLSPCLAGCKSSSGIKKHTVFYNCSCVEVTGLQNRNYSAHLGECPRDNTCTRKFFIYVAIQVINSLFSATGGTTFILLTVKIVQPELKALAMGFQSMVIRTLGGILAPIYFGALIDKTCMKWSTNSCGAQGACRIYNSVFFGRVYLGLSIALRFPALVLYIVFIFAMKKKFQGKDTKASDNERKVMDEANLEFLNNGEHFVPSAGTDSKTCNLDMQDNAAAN

With `O=c1[nH]c(=O)c(Cc2cccc(C(F)(F)F)c2)c([C@H]2CC[C@H](c3ccccc3)CC2)[nH]1` [miricorilant] the blood plasma ratio [1] was 0.84, the “clinical inhibition of UGT1A1” value (UGT1A1) was “does not inhibit” and the “radioactivity in the lens of the eye” value ([2]; albino mice) was “not present at quantifiable levels”. The “radioactivity in the brain and spinal cord” value ([2]; albino mice, 4 and 8 h) was “low levels”, the “time of peak tissue concentration of radioactivity” value ([2]; albino mice, majority of tissues (pancreas, liver, gall bladder etc.)) was 4 h and the “radioactivity in the liver” value ([2]; mice) was “high concentrations”. For the same compound, the “association of radioactivity with melanin” value [2] was “no long‐term association”, the “association of radioactivity with melanin” value ([2]; listed as [^14C]‐miricorilant) was “no affinity” and the “clinical inhibition of CYP2C8” value (CYP2C8) was “strong inhibitor”. The “adverse effects in 28‐day toxicology study” value (28-day toxicology study) was “No adverse effects”, the blood plasma ratio [3] was 1.14 and the “administered radioactivity recovered in excreta” value (Human [14C] ADME study; 240‐h sampling period, mean ± SD) was 93.68 ± 1.63%. For the same compound, the “administered dose recovered in urine” value (Human [14C] ADME study; human, 150 mg oral solution) was 4.56%, the “total radioactivity recovered in feces” value (Human [14C] ADME study; human, 150 mg oral solution) was 89.12% and 89.12 ± 1.16% and the Cmax (Human [14C] ADME study; male, human, plasma, po, 150 mg) was 343 ng/mL. The administered radioactivity eliminated (Human [14C] ADME study; within the first 48 h post dose) was 19.28 ± 9.01%, the “clinical inhibition of BCRP” value (BCRP) was “moderate inhibitor” and the “Substrate of OATP1B3” value (OATP1B3) was “not a substrate”.
